These results are taken from ChEMBL document CHEMBL3576775 (Eur J Med Chem, 2015).

Experiment [1] deals with Mus musculus. Nature of the experiment: Anti-hyperalgesic activity against Swiss albino mouse assessed as reduction in paw lickings at 5 mg/kg, ip administered 30 mins prior to capsaicin injection relative to control. It counts as functional.
Experiment [2] in a line: Competitive inhibition of soyabean 5-LOX by UV-Visible spectrophotometry. The arrangement: species or system Glycine max.
A short description of experiment [3]: Inhibition of soyabean 5-LOX using arachidonic acid as substrate by microplate scanning spectrophotometer analysis. Further details: species or system Glycine max. Summed up:
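Soybean lipoxygenase in assay buffer was mixed with compound (DMSO solutions at 0.01 to 100 μM, 1:10 into enzyme solution). Reaction started with arachidonic acid; plate shaken 5 min, chromogen added, shaken 5 min, read at 490 nm. Blanks and positive controls included. Duplicates, deviation <5%, averaged; percent inhibition calculated from activity.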

Experiment [4] deals with T1, Prostaglandin G/H synthase 1 (Ovis aries, UniProt P05979).
T1 sequence (P05979 whole entry): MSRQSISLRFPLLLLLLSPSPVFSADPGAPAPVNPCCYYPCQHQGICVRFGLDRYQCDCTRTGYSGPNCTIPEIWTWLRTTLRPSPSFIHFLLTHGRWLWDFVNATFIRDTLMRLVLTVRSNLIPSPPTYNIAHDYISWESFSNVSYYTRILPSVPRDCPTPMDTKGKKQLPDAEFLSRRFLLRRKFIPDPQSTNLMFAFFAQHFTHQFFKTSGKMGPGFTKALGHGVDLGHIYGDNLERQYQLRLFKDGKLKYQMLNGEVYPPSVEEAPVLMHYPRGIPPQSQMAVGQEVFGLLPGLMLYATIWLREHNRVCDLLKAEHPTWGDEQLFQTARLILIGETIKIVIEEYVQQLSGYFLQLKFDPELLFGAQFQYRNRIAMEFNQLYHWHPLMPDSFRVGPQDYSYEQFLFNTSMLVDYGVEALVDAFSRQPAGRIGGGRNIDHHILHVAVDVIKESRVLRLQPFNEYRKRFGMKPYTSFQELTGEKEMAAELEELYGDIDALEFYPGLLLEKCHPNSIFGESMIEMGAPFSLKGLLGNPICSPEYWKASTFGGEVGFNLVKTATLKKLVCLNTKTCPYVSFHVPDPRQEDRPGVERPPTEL
The experiment can be described thus: Inhibition of ovine COX-1 assessed as PGF2alpha formation using arachidonic acid as substrate pretreated with compound for 20 mins prior to substrate addition by spectrophotometric analysis.

Experiment [5] has as its system Glycine max.
The subject of experiment [6] is Mus musculus. The experiment can be described thus: Anti-hyperalgesic activity against Swiss albino mouse assessed as reduction in paw lickings at 10 mg/kg, ip administered 30 mins prior to capsaicin injection relative to control. It counts as functional. Summed up: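 Swiss albino mice, 5 per group; compound given i.p. 30 min before 20 μL capsaicin injected into plantar surface of right hind paw. […] Paw lickings and twitchings counted over 10 min after capsaicin as hyperalgesia indicator; mean ± SEM, one-way ANOVA with Tukey's test versus control.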

The target of experiment [7] is T2, Prostaglandin G/H synthase 2 (Homo sapiens) (UniProt P35354).
T2 sequence (whole entry): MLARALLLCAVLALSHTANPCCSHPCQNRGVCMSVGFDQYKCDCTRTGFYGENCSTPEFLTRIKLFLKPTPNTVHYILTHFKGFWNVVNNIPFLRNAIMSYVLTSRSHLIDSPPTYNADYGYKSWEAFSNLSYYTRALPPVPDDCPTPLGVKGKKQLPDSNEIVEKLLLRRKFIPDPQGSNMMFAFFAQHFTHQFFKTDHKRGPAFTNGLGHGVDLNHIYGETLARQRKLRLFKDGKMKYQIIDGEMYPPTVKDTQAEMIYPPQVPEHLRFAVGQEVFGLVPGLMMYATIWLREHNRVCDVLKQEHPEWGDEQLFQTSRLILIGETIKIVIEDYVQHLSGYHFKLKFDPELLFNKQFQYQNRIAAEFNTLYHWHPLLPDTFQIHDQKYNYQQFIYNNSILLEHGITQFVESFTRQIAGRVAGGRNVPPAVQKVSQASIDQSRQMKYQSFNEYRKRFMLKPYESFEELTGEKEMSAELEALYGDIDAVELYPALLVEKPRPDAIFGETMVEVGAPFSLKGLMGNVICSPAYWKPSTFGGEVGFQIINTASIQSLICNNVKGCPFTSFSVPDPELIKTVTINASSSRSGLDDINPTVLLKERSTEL

Experiment [8] concerns Glycine max. The experiment can be described thus: Competitive inhibition of soyabean 5-LOX using arachidonic acid as substrate by double reciprocal plot analysis. Summed up: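 Arachidonic acid in HEPES:DMSO (1:1) at 2 mM, added in 5 μL increments (50 μM final each) to fixed enzyme. Change in substrate absorbance at maxima plotted double-reciprocally, without inhibitor and with 10 μM or 20 μM inhibitor; intersection of the extrapolated lines indicates inhibition type.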

Experiment [9] has as its target T3, Prostaglandin G/H synthase 2 (Homo sapiens, UniProt P35354).
T3 sequence (P35354 whole entry): T2 sequence (whole entry)
Nature of the experiment: Competitive inhibition of human recombinant COX-2 by UV-Visible spectrophotometry. Summed up:
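Double reciprocal plot from UV-vis absorbance change at the maximum. Arachidonic acid in HEPES:DMSO (1:1) added in 5 µl increments (each giving 50 µM final) to a fixed enzyme concentration. Repeated with inhibitor at fixed 10 µM and 20 µM. Type of inhibition taken from where the extrapolated trails meet; also from IC50 versus Ki comparison.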

Experiment [10] relates to Mus musculus. The experiment can be described thus: Anti-hyperalgesic activity against Swiss albino mouse assessed as reduction in paw lickings at 5 mg/kg, ip administered 30 mins prior to capsaicin injection and 30 mins after 200 ug misoprostol injection. It counts as functional, organism-based. Summed up:
(§1)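 Mice (5 per group, 7 groups), all treatments i.p. Misoprostol (200 μg) or substance P (10 μg) given 30 min before test compound (5 mg Kg⁻¹); capsaicin (20 μL) injected into right hind paw plantar surface 30 min later. Controls received normal saline. Paw lickings counted over 10 min after capsaicin.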

Experiment [11] deals with Mus musculus. The experiment can be described thus: Anti-inflammatory activity against Swiss albino mouse assessed as reduction in paw thickness at 5 mg/kg, ip administered 30 mins prior to dextran injection measured after 4 hrs by vernier calliper analysis relative to control. It counts as functional. Summed up:
(§2)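 Swiss albino mice, 5 per group. […] Paw thickness measured by vernier calipers at 1, 2, 3, 4, 6 and 24 h. Reduction expressed relative to control; mean ± SEM.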

Experiment [12] relates to Mus musculus. The experiment can be described thus: Anti-inflammatory activity against Swiss albino mouse assessed as reduction in paw thickness at 10 mg/kg, ip administered 30 mins prior to dextran injection measured after 4 hrs by vernier calliper analysis relative to control. It is filed as functional. The essentials:
as §2

The subject of experiment [13] is Mus musculus. Nature of the experiment: Anti-hyperalgesic activity against Swiss albino mouse assessed as reduction in paw lickings at 5 mg/kg, ip administered 30 mins prior to capsaicin injection and 30 mins after 10 ug substance-P injection. It counts as functional, organism-based. The essentials: as §1

Structures are written as SMILES. Active and inactive are the calls of the source. The calls are words filed in the database; no cut-off is given here.

By inhibition in vivo is commonly meant the percentage by which the read-out fell short of the control. As usually defined, the Ki is the equilibrium dissociation constant of an inhibitor or competing ligand from its target. Broadly, the IC50 is the midpoint of a concentration-inhibition curve. As for `Cc1ccc(S(=O)(=O)n2cc(C(=O)C(=O)NCC(=O)N[C@@H](Cc3c[nH]c4ccccc34)C(=O)O)c3ccccc32)cc1`, the inhibition in vivo at 5 mg/kg in experiment [1] turned out to be 88%. The Ki in experiment [2] was 0.064 µM; in experiment [9], 0.005 µM. Further, the IC50 in experiment [3] turned out to be 0.004 µM; in [4] it was 43.5 µM. Further, the Ka turned out to be 2.06 ×10⁶ /M in experiment [5] and 3.25 ×10⁶ /M in [7]. Besides, the inhibition in vivo at 10 mg/kg in experiment [6] was determined as 96%. In addition, in experiment [8], the inhibition entry was “Active”.
Consider `COC(=O)CC[C@@H](NC(=O)[C@@H](Cc1cnc[nH]1)NC(=O)C(=O)c1cn(S(=O)(=O)c2ccc(C)cc2)c2ccccc12)C(=O)OC`, for which the half-inhibitory concentration (IC50) in experiment [3] worked out at 3.7 µM; in experiment [4], 20.2 µM.
As for `Cc1ccc(S(=O)(=O)n2cc(C(=O)C(=O)N[C@H](Cc3c[nH]c4ccccc34)C(=O)NCC(=O)O)c3ccccc32)cc1`, the figures for the half-inhibitory concentration (IC50) in experiment [3] and in experiment [4] were 5.61 µM and over 100 µM, respectively.
For `COC(=O)[C@@H](Cc1c[nH]c2ccccc12)NC(=O)CNC(=O)C(=O)c1cn(S(=O)(=O)c2ccc(C)cc2)c2ccccc12`, in that order: 12.2 µM and 65.5 µM.
Consider `COC(=O)CNC(=O)CNC(=O)C(=O)c1cn(S(=O)(=O)c2ccc(C)cc2)c2ccccc12`, for which the Ki in [2] was 0.097 µM; in [9], 4.66 µM. In addition, the values for the IC50 in [3] and in experiment [4] were 0.1 µM and 104 µM, respectively. Moreover, the Ka was determined as 2.08 ×10⁵ /M in experiment [5] and 1.81 ×10² /M in experiment [7].
`Cc1ccc(S(=O)(=O)n2cc(C(=O)C(=O)N[C@@H](Cc3c[nH]c4ccccc34)C(=O)O)c3ccccc32)cc1`: the IC50 in experiment [3] came to 0.01 µM; in experiment [4], 87.2 µM.
Consider `COC(=O)CNC(=O)[C@@H](Cc1c[nH]c2ccccc12)NC(=O)C(=O)c1cn(S(=O)(=O)c2ccc(C)cc2)c2ccccc12`, for which the concentration for half-maximal inhibition (IC50) in experiment [3] was found to be 8.38 µM; in [4], 71.3 µM.
In the same order, the values of `Cc1ccc(S(=O)(=O)n2cc(C(=O)C(=O)NCC(=O)N[C@H](Cc3c[nH]c4ccccc34)C(=O)O)c3ccccc32)cc1` are 15.2 µM and 98.3 µM.
Turning to `Cc1ccc(S(=O)(=O)n2cc(C(=O)C(=O)NCC(=O)NCC(=O)O)c3ccccc32)cc1`, the inhibition in vivo at 5 mg/kg in experiment [1] was determined as 90%. Moreover, the Ki in [2] was 0.232 µM; in experiment [9] it was 3.12 µM. For the same compound, the half-inhibitory concentration (IC50) was 0.005 µM in [3] and over 100 µM in [4]. Moreover, the values for the Ka in [5] and in experiment [7] were 2.99 ×10⁵ /M and 1.9 ×10³ /M, respectively. In [8], the inhibition result was “Active”.
For the compound `COC(=O)CNC(=O)[C@H](Cc1c[nH]c2ccccc12)NC(=O)C(=O)c1cn(S(=O)(=O)c2ccc(C)cc2)c2ccccc12`, the results for the Ki in experiment [2] and in experiment [9] were 0.946 µM and 2.9 µM, respectively. Further, the IC50 in experiment [3] worked out at 0.8 µM; in experiment [4], 9.89 µM. In addition, the Ka in experiment [5] amounted to 5.6 ×10⁴ /M; in [7], 7.91 ×10³ /M.
Consider `Cc1ccc(S(=O)(=O)n2cc(C(=O)C(=O)N[C@@H](Cc3cnc[nH]3)C(=O)N[C@@H](CCC(=O)O)C(=O)O)c3ccccc32)cc1`, for which the inhibition result in experiment [10] and in experiment [8] was “Active” each time. The inhibition in vivo at 5 mg/kg in experiment [1] came to 95%; in [11], 45%. Further, the Ki stood at 0.536 µM in [2] and 0.012 µM in [9]. Besides, the 50% inhibitory concentration (IC50) amounted to 0.08 µM in [3] and 12.9 µM in experiment [4]. Besides, the inhibition in vivo at 10 mg/kg in experiment [12] was found to be 48%. Further, the Ka in experiment [5] was 1.99 ×10⁵ /M; in experiment [7] it was 7.76 ×10⁵ /M. The inhibition result in [13] is “inactive”.
`Cc1ccc(S(=O)(=O)n2cc(C(=O)C(=O)N[C@@H](Cc3cnc[nH]3)C(=O)O)c3ccccc32)cc1`: the IC50 in [3] was 2.8 µM; in [4], over 100 µM.
In the same order, the values of `Cc1ccc(S(=O)(=O)n2cc(C(=O)C(=O)N[C@H](Cc3cnc[nH]3)C(=O)N[C@H](CCC(=O)O)C(=O)O)c3ccccc32)cc1` are 2.33 µM and 151 µM.
Regarding `Cc1ccc(S(=O)(=O)n2cc(C(=O)C(=O)NCC(=O)O)c3ccccc32)cc1`, the concentration for half-maximal inhibition (IC50) in experiment [3] came out at 0.0086 µM; in [4] it was 90.1 µM.
Take `CC(C)(C)Sc1c(CC(C)(C)C(=O)O)n(Cc2ccc(Cl)cc2)c2ccc(OCc3ccc4ccccc4n3)cc12` [QUIFLAPON]: the IC50 in experiment [3] is 1.6 µM.
For the compound `O=C(O)Cc1ccccc1Nc1c(Cl)cccc1Cl` [DICLOFENAC], the inhibition in vivo at 10 mg/kg in experiment [12] was 42%; in experiment [6], 90%.
`NS(=O)(=O)c1ccc(-n2nc(C(F)(F)F)cc2-c2ccc(Br)cc2)cc1`: in [4], the IC50 came out at 13 µM.
As to `COC(=O)CC[C@H](NC(=O)[C@H](Cc1cnc[nH]1)NC(=O)C(=O)c1cn(S(=O)(=O)c2ccc(C)cc2)c2ccccc12)C(=O)OC`, the Ki in experiment [2] was determined as 0.356 µM; in experiment [9] it was 0.983 µM. The half-maximal inhibitory concentration (IC50) in experiment [3] was found to be 0.6 µM; in experiment [4], 76.5 µM. Besides, the Ka stood at 3.02 ×10⁵ /M in [5] and 4.43 ×10⁴ /M in [7].
Take `COC(=O)[C@H](Cc1c[nH]c2ccccc12)NC(=O)CNC(=O)C(=O)c1cn(S(=O)(=O)c2ccc(C)cc2)c2ccccc12`: the figures for the inhibition constant (Ki) in experiment [2] and in experiment [9] were 0.753 µM and 1.34 µM, respectively. Further, the IC50 in [3] was 1 µM; in experiment [4], 90.9 µM. Besides, the Ka in experiment [5] was determined as 7.7 ×10⁴ /M; in experiment [7] it was 9.87 ×10³ /M.
